ADAM17 inh: ADAM17 inhibitors, primary screen, biochemical, QFRET; Disintegrin and metalloproteinase domain-containing protein 17 (Homo sapiens), P78536; recombinant ADAM17, EDANS/DABCYL FRET peptide cleavage; inhibition, % at 6.95 µM; 370,000 tested, 0.83% active; AID 720648, 2013;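 active means inhibition above the mean of compounds lying between control limits plus 3 SD, set per campaign, cut at about 8.5% in these data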;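 further: 0% = DMSO-only wells as the low control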
PLC-gamma1 inh: PLC-gamma1 enzyme inhibitors, primary screen, biochemical, fluorescence, purified enzyme | AID 720700, 2013 | 370,000 tested, 0.84% active | 1-phosphatidylinositol 4,5-bisphosphate phosphodiesterase gamma-1 (Homo sapiens), P19174 | fluorogenic substrate | inhibition, % at 12.2 µM; in the data active means inhibition above about 9.5%
Target sequence (P19174 whole entry, looked up): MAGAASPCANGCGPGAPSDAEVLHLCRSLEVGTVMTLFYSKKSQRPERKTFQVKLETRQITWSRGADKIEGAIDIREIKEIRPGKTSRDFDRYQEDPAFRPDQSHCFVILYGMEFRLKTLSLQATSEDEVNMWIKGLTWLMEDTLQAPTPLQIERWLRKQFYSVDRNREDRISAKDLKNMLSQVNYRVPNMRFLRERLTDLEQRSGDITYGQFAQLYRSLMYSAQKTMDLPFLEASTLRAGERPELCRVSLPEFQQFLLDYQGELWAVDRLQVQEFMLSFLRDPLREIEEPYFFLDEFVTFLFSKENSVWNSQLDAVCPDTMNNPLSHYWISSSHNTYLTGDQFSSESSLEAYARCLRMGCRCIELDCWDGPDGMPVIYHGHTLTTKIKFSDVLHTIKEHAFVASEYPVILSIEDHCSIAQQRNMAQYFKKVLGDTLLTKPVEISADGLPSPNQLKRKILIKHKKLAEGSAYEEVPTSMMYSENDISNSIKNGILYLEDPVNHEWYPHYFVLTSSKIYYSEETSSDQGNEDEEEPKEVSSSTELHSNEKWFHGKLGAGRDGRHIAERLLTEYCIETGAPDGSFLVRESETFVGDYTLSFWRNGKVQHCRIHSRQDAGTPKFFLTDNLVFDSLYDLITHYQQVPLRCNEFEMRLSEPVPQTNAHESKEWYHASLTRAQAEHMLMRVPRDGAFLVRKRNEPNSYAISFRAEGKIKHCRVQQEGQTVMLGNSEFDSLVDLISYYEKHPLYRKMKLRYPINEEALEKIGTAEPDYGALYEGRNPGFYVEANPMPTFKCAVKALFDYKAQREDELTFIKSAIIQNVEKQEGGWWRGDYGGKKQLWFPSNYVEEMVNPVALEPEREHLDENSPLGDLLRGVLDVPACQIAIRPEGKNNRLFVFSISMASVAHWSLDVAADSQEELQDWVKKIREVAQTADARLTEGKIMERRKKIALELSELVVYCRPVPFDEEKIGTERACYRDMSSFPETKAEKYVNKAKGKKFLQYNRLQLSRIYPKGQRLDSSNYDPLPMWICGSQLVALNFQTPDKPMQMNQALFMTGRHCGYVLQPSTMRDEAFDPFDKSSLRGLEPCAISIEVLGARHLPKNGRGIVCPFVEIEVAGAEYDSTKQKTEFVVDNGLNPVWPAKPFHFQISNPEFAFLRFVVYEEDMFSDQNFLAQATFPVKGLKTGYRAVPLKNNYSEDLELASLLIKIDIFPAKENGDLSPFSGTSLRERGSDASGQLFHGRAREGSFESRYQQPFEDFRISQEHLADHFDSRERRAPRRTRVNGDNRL
ADAM10 inh: human ADAM10 inhibitors, primary screen, biochemical, QFRET, HTS; recombinant ADAM10, EDANS/DABCYL FRET peptide cleavage, 3 h; inhibition, % at 7 µM; 370,000 tested, 0.62% active; AID 720582, 2013;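 active means inhibition above a per-campaign cutoff equal to the mean of compounds falling between control-based bounds plus 3 SD, cut at about 20% in these data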;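 further: 0% = DMSO wells while the 100% control is not disclosed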
DDE Tn7 FP inh: inhibitors of Tn7 peptide binding to fibrin DD(E), primary screen, biochemical, fluorescence polarization, human fibrin, Tn7 probe | FP displacement of FITC-Tn7 peptide from fibrin DD(E); 0% = median of compound wells per plate | 370,000 tested, 0.13% active | inhibition, % at 8.3 µM;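 active means inhibition above the mean of compounds falling within the control limits plus 3 SD of them, cut at about 14% in these data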;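 further: 0% = plate median of compound wells and 100% = 10 µM Aha-Tn7 peptide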
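Assay system: human fibrin DD(E). Input: DD(E) 2 µM final. Medium: Tris buffer with calcium and detergent, pH 7.8. Compound dosing: single point at 8.3 µM. Timing: 10 min plus 3 h, room temperature. Technique: fluorescence polarization of the labelled Tn7 tracer. Read-out: percent inhibition. Replicates: singlicate testing.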
DDE Tn6 FP inh: inhibitors of Tn6 peptide binding to fibrin DD(E), primary screen, biochemical, fluorescence polarization, human fibrin, Tn6 probe | inhibition, % at 8.3 µM | Fibrinogen beta chain (Homo sapiens), P02675 | AID 720509, 2013 | 370,000 tested, 0.21% active | Fibrin DD(E) TRITC-Tn6 fluorescence polarization displacement;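 active means inhibition above a per-campaign cutoff: mean of compounds within control limits plus 3 SD, cut at about 15% in these data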;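 further: 0% = median of all compound wells on the plate and 100% = blocking peptide control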
PLCb3 inh: human PLC-beta3 inhibitors, primary screen, biochemical, fluorescence; 370,000 tested, 0.18% active; Purified PLC-beta3, fluorogenic substrate; 1-phosphatidylinositol 4,5-bisphosphate phosphodiesterase beta-3 (Homo sapiens), Q01970; inhibition, % at 12.2 µM; in the data active means inhibition above about 11%;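 further: 0% = median of compound wells on plate and 100% = full blocker control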
ADAM10 confirm: human ADAM10 inhibitors, confirmation, biochemical, QFRET, triplicate | shares compounds with ADAM10 inh | ADAM10 QFRET peptide cleavage, EDANS fluorescence | inhibition, % at 6.95 µM | 2,100 tested, 1% active;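 active means inhibition above about 20% chosen separately for each screening run, limit read from the data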;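 further: 0% = DMSO wells and 100% = marimastat wells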
ADAM17 counter: ADAM17 inhibitors, counter-screen for ADAM10 exosite inhibitor project, biochemical, QFRET, high throughput; 2,100 tested, 0.5% active; shares compounds with ADAM10 inh; inhibition, % at 6.95 µM; ADAM17 QFRET peptide cleavage, EDANS fluorescence;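 active means mean triplicate inhibition above the solvent-only control wells' mean plus 3 SD, cut at about 12% in these data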;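 further: 0% = DMSO wells and 100% = marimastat wells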
ADAM10 counter: ADAM10 inhibitors, counter-screen for ADAM17 exosite inhibitor project, biochemical, FRET, human ADAM10; shares compounds with ADAM17 inh; recombinant ADAM10, EDANS/DABCYL FRET peptide cleavage, 3 h; 2,900 tested, 47% active; inhibition, % at 6.95 µM;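 active means mean inhibition over the triplicate runs exceeds the activity threshold set in the earlier primary screen, cut at about 20% in these data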;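 further: 0% = DMSO wells and 100% = marimastat wells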
ADAM17 confirm: ADAM17 inhibitors, hit retest, confirmation, biochemical, QFRET peptide cleavage. shares compounds with ADAM17 inh. recombinant ADAM17, EDANS/DABCYL QFRET peptide cleavage. inhibition, % at 6.95 µM. 2,900 tested, 65% active. AID 743257, 2014;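 active means mean inhibition across replicates above the hit cutoff set in the primary screen, cut at about 8.5% in these data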;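 further: 0% = DMSO wells and 100% = marimastat wells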
An asterisk follows results filed as active; nt = no result shown. This is a sample that favours compounds with a hit; in the whole collection about 2.3% have one here.

SMILES	ADAM17 inh	PLC-gamma1 inh	ADAM10 inh	DDE Tn7 FP inh	DDE Tn6 FP inh	PLCb3 inh	ADAM10 confirm	ADAM17 counter	ADAM10 counter	ADAM17 confirm
O=C(O)c1ccccc1-c1nc(-c2ccccc2)c(-c2ccccc2)[nH]1	-1.5	-41.1	-12.9	-0.8	10.9	-39.9	nt	nt	nt	nt
C#CCN(C(=O)c1cc(COc2cccc(C(F)(F)F)c2)on1)C1CCCCC1	10.1*	1.2	23.6*	0.3	-4.2	-9.1	8.2	2.6	54.6*	19.4*
Fc1cccc(Cl)c1CSc1nnc(CNc2ccccc2)o1	13.7*	4.5	24.3*	-3.7	0.4	4.2	-0.2	0.0	11.6	7.4
CCOC(=O)c1ccc(NC(=O)CN(Cc2ccc(Cl)cc2)S(C)(=O)=O)cc1	11.3*	2.1	26.1*	4.4	-3.8	1.2	1.1	0.3	25.1*	15.2*
CCCN1CCS(=O)(=O)N(Cc2cn(Cc3ccc(Cl)cc3)nn2)C(C(=O)OC)C1 (centres undefined)	-1.0	-0.5	-2.6	-6.2	-2.0	-0.2	nt	nt	nt	nt
CCN(CC)CCCNC(=O)c1cn(C(C)c2ccccc2)nn1 (centres undefined)	5.1	-2.6	-8.9	2.0	7.2	0.5	nt	nt	nt	nt
CC1(C(=O)Nc2ccc3c(c2)OCO3)Cc2c(-c3cccc(C(F)(F)F)c3)ccnc2O1 (centres undefined)	10.2*	1.6	21.2*	8.9	8.1	-1.2	7.3	2.7	24.1*	13.0*
O=c1[nH]nc(-c2ccc(NCCO)c([N+](=O)[O-])c2)c2ccccc12	-2.1	2.0	-2.0	-1.5	-1.9	-2.8	nt	nt	nt	nt
Cc1cccc(-c2cccc3c4c([nH]c23)[C@@H]2C[C@H](N(C)C(=O)c3ccccc3C)[C@H]([C@H](C)O)C(=O)N2CC4)c1	2.1	0.1	3.0	-2.6	-4.6	2.3	nt	nt	nt	nt
COc1ccccc1N(C)S(=O)(=O)c1ccc(C(=O)NNC(=O)c2ccccc2O)cc1	9.0*	-1.9	22.3*	9.6	1.8	1.4	5.7	3.1	19.1	12.4*
Cc1ccc(Nc2nc(N)nc(CSc3nc4ccccc4s3)n2)cc1	12.9*	4.5	28.9*	-3.5	-7.5	-2.6	11.4	4.4	42.8*	25.2*
CCn1c(CNc2nc(-c3ccccc3)cs2)nnc1SCC(=O)NCc1ccccc1	10.7*	3.3	20.3*	-7.8	1.3	-0.2	2.2	0.2	9.9	12.7*
O=c1[nH][nH]c2c1[C@@H](c1ccc(F)cc1)O[C@H](CCc1ccccc1)C2	8.0	2.7	18.9	6.6	0.0	4.2	nt	nt	nt	nt
CCOC(=O)c1c(C)[nH]c(C(=O)CSc2nnc(-c3ccncc3)n2CC)c1C	1.3	1.4	2.3	-0.6	5.6	3.2	nt	nt	nt	nt
CC(=O)Nc1ccc(S(=O)(=O)NCc2cn3c(C)csc3n2)cc1	-5.2	0.0	-5.0	5.0	-1.8	1.0	nt	nt	nt	nt
CC1=C(C(=O)N2CCOCC2)CC(CC(=O)NCc2cccs2)C(=O)N1Cc1ccc(C(C)(C)C)cc1 (centres undefined)	-2.5	2.0	0.8	0.6	-6.1	3.5	nt	nt	nt	nt
O=c1c2ccccc2n(Cc2ccno2)n1[C@@H](Cc1ccccc1)Cn1cc(-c2ccc(-c3ccccc3)cc2)nn1	-21.4	-25.8	-89.1	4.4	-1.5	-43.8	nt	nt	nt	nt
Cc1ccc(Oc2cc(NC(=O)CCCn3nc([N+](=O)[O-])cc3C)cc([N+](=O)[O-])c2)cc1	12.9*	3.0	22.7*	3.8	6.4	4.1	6.4	2.7	31.7*	17.6*
CCOC(=O)[C@H]1[C@H]2COc3ccc(Br)cc3[C@@H]2N2C(=O)c3cc(Br)ccc3NC(=O)[C@@]12C	11.2*	-2.5	20.3*	2.7	-1.2	-0.7	1.9	-0.6	16.6	10.6*
CCOC(=O)c1c(CSc2ccc(C)cc2)oc2ccc(O)cc12	12.7*	1.8	30.4*	0.2	-3.5	0.8	12.4	4.3	46.0*	18.9*
O=C(CN(Cc1cccs1)S(=O)(=O)c1ccc(S(=O)(=O)NC2CCCCC2)cc1)Nc1ccccc1	16.9*	8.2	36.0*	1.3	-12.5	5.1	11.2	3.2	50.3*	24.9*
Cc1ccc(NC(=O)c2nc[nH]c2C(=O)N[C@H](C)c2ccccc2)cc1	12.7*	1.2	20.3*	2.3	0.6	0.6	4.6	2.0	19.9*	11.5*
C[C@H](O)[C@@H]1CN2CCc3ccc(N4CCOCC4)cc3[C@@H]2C[C@@H]1N(C)C(=O)c1ccco1	-4.9	-15.1	-10.6	7.9	7.2	-10.7	nt	nt	nt	nt
C[C@H](NC(=O)c1nc[nH]c1C(=O)N[C@@H](Cc1ccccc1)C(=O)OC(C)(C)C)C(=O)OCc1ccccc1	10.4*	5.5	24.9*	-0.9	5.9	8.7	8.6	3.5	37.9*	25.0*
Cn1ccc2ccc(-c3ccc4c(c3)[C@]3(CCC[C@@H](OCc5ccccc5)[C@@H]3NC(=O)CCc3ccccc3)C(=O)N4Cc3ccccc3)cc21	0.0	-0.5	-1.9	-1.5	10.2	-1.9	nt	nt	nt	nt
CC(=O)CC[C@H]1CC[C@]2(CCCN(S(=O)(=O)c3ccccc3)C2)O1	-0.4	-1.8	-2.5	-0.6	-5.2	-0.3	nt	nt	nt	nt
O=C(CCc1ccccc1)N[C@H]1[C@H](O)CCC[C@@]12C(=O)N(Cc1ccccc1)c1ccc(-c3ccccc3)cc12	4.7	4.0	13.2	-0.9	-2.2	-1.3	nt	nt	nt	nt
CC(C)[C@H](N)C(=O)N[C@@H](Cc1ccccc1)C(=O)N1CCC2CCN(S(=O)(=O)c3ccccc3)CC21 (some centres undefined)	-1.4	3.6	-4.0	0.4	1.9	1.4	nt	nt	nt	nt

Screening data (PubChem BioAssay)
